Laboratory results taken from ChEMBL document CHEMBL1144664, “Design, synthesis, and SAR of new pyrrole-oxindole progesterone receptor modulators leading to 5-(7-fluoro-3,3-dimethyl-2-oxo-2,3-dihydro-1H-indol-5-yl)-1-methyl-1H-pyrrole-2-carbonitrile (WAY-255348)” (J Med Chem, 2008).
Activity calls are given as the source filed them. The rule behind the calls is not given here.

Assays:
[1] = Stability in rat liver microsome assessed as half life; format: ADME; settings: liver microsomes
Procedure, shortened: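 Female rat, cynomolgus monkey and human liver microsome stability; half-life (min) reported.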

[2] = Cmax in Sprague-Dawley rat at 5 mg/kg, po; format: ADME, organism-based; parameters: dose 5 mg/kg, route oral; settings: in vivo
Procedure, shortened: (§1)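 Female Sprague–Dawley rats dosed as 1-in-4 cassette or discrete studies. iv in DMSO/PEG200 20:80; po in aqueous 2% Tween 80/0.5% methyl cellulose. Parameters reported: C0, Cmax, t1/2, plasma clearance, Vss, AUC0-inf and %F.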

[3] = Half life in Sprague-Dawley rat at 5 mg/kg, po; format: ADME, organism-based; parameters: dose 5 mg/kg, route oral; settings: in vivo; procedure, shortened: as §1
[4] = Plasma clearance in cynomolgus monkey at […], iv; format: ADME, organism-based, Macaca fascicularis; parameters: dose 0.25 mg/kg, route intravenous
[5] = target: T1, Glucocorticoid receptor (Homo sapiens) (UniProt P04150); test: Antagonist activity at human GR ligand binding domain expressed in african green monkey COS7 cells in presence of Dexamethasone by Gal4 hybrid assay; format: cell-based; settings: COS-7
T1 sequence (whole entry): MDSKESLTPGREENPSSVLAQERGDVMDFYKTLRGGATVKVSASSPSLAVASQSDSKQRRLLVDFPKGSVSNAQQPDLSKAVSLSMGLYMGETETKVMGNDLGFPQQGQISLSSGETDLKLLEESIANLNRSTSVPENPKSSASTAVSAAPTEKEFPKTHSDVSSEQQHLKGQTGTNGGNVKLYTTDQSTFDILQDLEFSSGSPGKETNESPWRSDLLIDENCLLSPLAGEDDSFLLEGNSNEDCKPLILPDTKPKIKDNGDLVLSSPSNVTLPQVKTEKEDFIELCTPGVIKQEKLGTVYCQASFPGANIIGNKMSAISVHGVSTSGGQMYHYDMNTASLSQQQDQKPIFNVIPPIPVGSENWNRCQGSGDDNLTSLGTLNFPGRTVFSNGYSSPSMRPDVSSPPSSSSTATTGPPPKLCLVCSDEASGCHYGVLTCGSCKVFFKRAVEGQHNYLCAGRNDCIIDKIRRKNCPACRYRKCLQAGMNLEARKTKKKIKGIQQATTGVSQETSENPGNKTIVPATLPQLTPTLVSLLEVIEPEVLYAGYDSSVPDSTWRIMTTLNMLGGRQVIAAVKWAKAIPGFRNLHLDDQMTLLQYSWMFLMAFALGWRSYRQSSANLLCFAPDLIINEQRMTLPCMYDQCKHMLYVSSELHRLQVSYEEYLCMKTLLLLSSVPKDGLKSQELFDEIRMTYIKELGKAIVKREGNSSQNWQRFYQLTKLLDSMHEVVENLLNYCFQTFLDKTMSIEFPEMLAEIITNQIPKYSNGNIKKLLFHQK

[6] = Half life in Sprague-Dawley rat at 0.5 mg/kg, iv; format: ADME, organism-based; parameters: dose 0.5 mg/kg, route intravenous; settings: in vivo; procedure, shortened: as §1
[7] = AUC (0 to infinity) in Sprague-Dawley rat at 0.5 mg/kg, iv; format: ADME, organism-based; parameters: time infinity, dose 0.5 mg/kg, route intravenous; settings: plasma
[8] = Plasma clearance in Sprague-Dawley rat at 1 mg/kg, iv; format: ADME, organism-based; parameters: dose 1 mg/kg, route intravenous; procedure, shortened: as §1
[9] = AUC (0 to infinity) in Sprague-Dawley rat at 1 mg/kg, iv; format: ADME, organism-based; parameters: time infinity, dose 1 mg/kg, route intravenous; settings: plasma
[10] = AUC (0 to infinity) at steady state in cynomolgus monkey at 1 mg/kg, iv; format: ADME, organism-based, Macaca fascicularis; parameters: time infinity, dose 1 mg/kg, route intravenous; settings: plasma
[11] = Cmax in cynomolgus monkey at 5 mg/kg, po; format: ADME, organism-based, Macaca fascicularis; parameters: dose 5 mg/kg, route oral; settings: in vivo
[12] = AUC (0 to infinity) in cynomolgus monkey at 5 mg/kg, po; format: ADME, organism-based, Macaca fascicularis; parameters: dose 5 mg/kg, route oral, time infinity; settings: plasma
[13] = Oral bioavailability in cynomolgus monkey at 5 mg/kg; format: ADME, organism-based, Macaca fascicularis; settings: in vivo
Cynomolgus monkey [14] = test: Inhibition of ovulation in cynomolgus monkey assessed as basal level of progesterone at 10 mg/kg; format: functional, organism-based; parameters: dose 10 mg/kg; settings: Macaca fascicularis
Procedure, shortened: (§2)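 Normally cycling cynomolgus monkeys dosed orally, daily at 1, 3 or 10 mg/kg (n=4–6) or vehicle (n=2), in 2% Tween 80/0.5% methylcellulose for 30 days from cycle day 2. Serum sampled three times weekly; progesterone measured by radioimmunoassay to detect a luteal-phase rise as the sign of ovulation.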

Cynomolgus monkey [15] = test: Inhibition of ovulation in cynomolgus monkey assessed as luteal phase progesterone surge at 3 mg/kg; format: functional; settings: Macaca fascicularis; procedure, shortened: as §2
Rhesus monkey [16] = test: Effect on endometrium thickness of rhesus monkey; format: functional, Macaca mulatta
Procedure, shortened: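 Adult female rhesus macaques (n=3) with regular cycles dosed 10 mg/(kg·day) po in 2% Tween 80/0.5% methylcellulose with cherry flavoring for 28 days from cycle day 2. Serum estradiol and progesterone measured every 3 days. Necropsy on day 28. Uterine weights are of half the uterus; KI-67 and mitotic indices counted per 1000 cells. Values given as mean ± SE.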

Rhesus monkey [17] = test: Effect on cell proliferation in rhesus monkey assessed as number of mitotic cells per 1000 cells

Work on Cn1c(C#N)ccc1-c1cc(F)c2c(c1)C(C)(C)C(=O)N2 yielded a half-life [1] of 0.433 h, a Cmax [2] of 0.414 µg/mL and a half-life [3] of 9.3 h. The clearance [4] was 0.42 L/h/kg, the Activity [5] was “inactive” and the half-life [6] was 9.5 h. For the same compound, the AUC(0-inf) [7] was 1.98 µg·h/mL, the clearance [8] was 0.24 L/h/kg and the AUC(0-inf) [9] was 4.65 µg·h/mL. It also gave an AUC(0-inf) [10] of 2.36 µg·h/mL, a Cmax [11] of 0.179 µg/mL and an AUC(0-inf) [12] of 5.74 µg·h/mL. For the same compound, the bioavailability [13] was 49%, the Activity (Cynomolgus monkey [14]) was “Active” and the ED50 (Cynomolgus monkey [15]) was 1.6 mg/kg. For the same compound, the Activity (Rhesus monkey [16]) was 2.2 mm and the Activity (Rhesus monkey [17]) was 2.2.
